Here are results for 14 molecules from PubChem BioAssay.

Assay [1] can be described thus: inhibitors of TNFa-induced NFkB p65 translocation, primary screen, imaging, HUVEC, MLSMR starter and 10KST1 sets (AID 438;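 active = inhibition above 20% together with a positive visual image hit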;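 also: compound added about 3h40 before a 20 min TNFalpha stimulation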;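 as to inhibition: signal is the nuclear over cytoplasmic p65 intensity ratio per well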). Particulars: HUVEC TNFa-induced p65 nuclear translocation; cell count: measured here: nuclei count (cytotoxicity indicator), at 2.08 µM; inhibition: at 2 µM, stronger effect = higher value, 0% TNFa-plus-vehicle, 100% no-TNFa wells.
The nature of assay [2]: inhibitors of mutant huntingtin aggregation, primary screen, imaging, exon1htt(103Q)mCFP cells, high-content imaging (AID 483;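 active = visual image review flags a hit and inhibition of aggregation exceeds 20%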;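 also: compound exposure lasted 3 days before fixation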;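 as to nuclei count: percent of the per-plate median nuclei count of sample wells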). Particulars: exon1htt(103Q)mCFP cell line, aggregate imaging, at 2 µM; inhibition of aggregation: stronger effect = higher value; nuclei count: measured here: cell count, toxicity.
A short description of assay [3]: inhibitors of E-selectin induction by TNFa, primary screen, imaging, HUVEC, immunofluorescence, MLSMR starter and 10KST1 sets (AID 487;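 active = visually confirmed hit in the image check and inhibition above 20%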;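 as to inhibition: signal is fraction of cell area covered by stained E-selectin grains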;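 as to nuclei count: 100% = median nuclei count of all wells on the same plate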). Particulars: HUVEC TNFalpha-induced E-selectin immunofluorescence imaging, at 2 µM; inhibition: stronger effect = higher value; nuclei count: measured here: cell number, toxicity.
Assay [4] addresses Voltage-gated potassium channel subunit beta-2 (Rattus norvegicus) (UniProt P62483). The assay is described as follows: KvBeta enzyme negative modulators, primary screen, biochemical, NADPH fluorescence (AID 622;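 active = fluorescence slope higher than the sample average by over 3 SD, cut at about -0.22 in these data, passing the limit was not always enough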;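 also: slope of raw intensity against log time taken from 70 to 1610 s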). Particulars: recombinant KvBeta, 4-cyanobenzaldehyde reduction, at 10 µM, stronger effect = higher value.
The target is the same in assay [5]. Briefly: KvBeta positive modulators, primary screen, biochemical, NADPH fluorescence (AID 623).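 Also: fluorescence intensity change per second fitted from 20 to 320 s.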 Particulars: Recombinant KvBeta, NADPH fluorescence decrease slope, 10 min; at 10 µM; stronger effect = lower value.
Assay [6] has as its target Muscarinic acetylcholine receptor M4 (Homo sapiens) (UniProt P08173). The assay is described as follows: compounds altering M4/GIRK thallium flux, either direction, primary screen, M4 allosteric agonist project, cell-based, HEK293 M4/GIRK, BTC-AM (AID 625;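 active = fluorescence slope after compound addition differing from the mean of all tested samples at 99.7% confidence, mostly higher but some lower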;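 also: thallium influx through GIRK channels coupled to M4 in HEK293 cells with BTC-AM dye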). Particulars: at 10 µM, actives lie on both sides. The method, boiled down: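 System: HEK293 cells with M4 receptor and GIRK channels | Incubation: Cells overnight at 37 °C, BTC-AM loading 1 h, reads 2 min total | Technique: Kinetic BTC-AM fluorescence sampled at 1 Hz, 10 s pre-addition baseline | Measure: Post-addition slope, 15–24 s, of baseline-normalized fluorescence | Control set: Carbachol positive, DMSO negative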

The nature of assay [7]: inhibitors of Sendai virus-induced IRF3 signaling, primary screen, TLR/RLR signaling modifier project, cell-based, Sendai virus stimulus, luciferase, 10K MLSCN set (AID 602276;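 active = inhibition at or above 50% at 10 µM; inactive = inhibition below 50%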;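 also: firefly luciferase from ISG56 promoter only with Renilla not read in this screen; 0% = Sendai virus plus DMSO and 100% = medium plus DMSO without virus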). Particulars: HEK293 RL24 IRF3 luciferase reporter, at 10 µM, stronger effect = higher value. Background: In a reporter assay the amount or activity of a reporter protein is the signal.
A short description of assay [8]: inhibitors of poly I:C-induced TLR3 signaling, primary screen, cell-based, poly I:C stimulus, luciferase, 10K MLSCN set (AID 602277;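 active = inhibition of the reporter signal at or above 50%; inactive = inhibition below 50%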). Particulars: HEK293-TLR3 RL24 IRF3 luciferase reporter, at 10 µM, stronger effect = higher value.

Calls of active or inactive are those of the source.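 The calls were made as follows, unless noted: active = NADPH fluorescence slope more negative than the mean of all samples by about 3 SD, 99.7% confidence; inactive = the rest.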

Voltage-gated potassium channel subunit beta-2 (Rattus norvegicus), sequence (P62483 whole entry, looked up): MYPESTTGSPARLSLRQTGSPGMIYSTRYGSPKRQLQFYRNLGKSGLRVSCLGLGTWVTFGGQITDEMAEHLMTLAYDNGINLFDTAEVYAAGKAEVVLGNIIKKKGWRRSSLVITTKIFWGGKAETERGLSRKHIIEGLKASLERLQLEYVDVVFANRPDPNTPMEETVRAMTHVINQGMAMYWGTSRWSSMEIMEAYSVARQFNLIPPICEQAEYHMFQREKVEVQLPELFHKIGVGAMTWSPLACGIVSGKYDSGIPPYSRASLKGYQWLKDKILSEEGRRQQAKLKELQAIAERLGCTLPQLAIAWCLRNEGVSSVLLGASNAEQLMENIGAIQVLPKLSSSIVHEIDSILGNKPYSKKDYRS
Muscarinic acetylcholine receptor M4 (Homo sapiens), sequence (P08173 whole entry, looked up): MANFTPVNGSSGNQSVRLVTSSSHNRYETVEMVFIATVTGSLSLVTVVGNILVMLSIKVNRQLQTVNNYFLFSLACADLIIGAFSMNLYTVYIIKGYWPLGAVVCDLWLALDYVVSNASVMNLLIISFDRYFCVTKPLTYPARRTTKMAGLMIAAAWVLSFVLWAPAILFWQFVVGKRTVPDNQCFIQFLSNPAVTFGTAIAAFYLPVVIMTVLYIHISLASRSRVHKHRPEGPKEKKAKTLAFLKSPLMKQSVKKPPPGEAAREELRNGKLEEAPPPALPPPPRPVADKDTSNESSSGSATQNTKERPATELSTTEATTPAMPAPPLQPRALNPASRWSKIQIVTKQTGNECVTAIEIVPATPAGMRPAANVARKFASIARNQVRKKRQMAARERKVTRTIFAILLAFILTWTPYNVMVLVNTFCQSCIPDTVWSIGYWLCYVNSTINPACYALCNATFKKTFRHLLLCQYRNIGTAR

For the molecule `CCCCn1nnnc1SCC(=O)N1CCN(C(=O)c2ccco2)CC1`, the cell count in assay [1] came out at 247. Further, the inhibition – broadly, the change of the read-out against control, counted positive when it falls – in assay [1] was 2.6% (inactive); in assay [3], 15.1% (inactive); in assay [7] it was 7.65% (inactive); in assay [8], 15.6% (inactive). Further, the inhibition of aggregation in assay [2] was 22.3% (inactive). Also, the values for the nuclei count in assay [2] and in assay [3] were 72.2% and 83.9%, respectively. The fluorescence slope was -0.463 (inactive) in assay [4] and 0.00637 (inactive) in assay [6]. For the same molecule, the NADPH fluorescence slope in assay [5] was -3e-05 (inactive).

As to `O=P(O)(O)c1ccccc1OCCOCCOc1ccccc1P(=O)(O)O`, the cell count in assay [1] was found to be 311. The inhibition in assay [1] was -0.9% (inactive); in assay [3], -21.3% (inactive); in assay [7], 11.2% (inactive); in assay [8] it was 15.3% (inactive). The inhibition of aggregation in assay [2] was 8% (inactive). Also, the values for the nuclei count in assay [2] and in assay [3] were 60.2% and 86.4%, respectively. Besides, the fluorescence slope in assay [4] is -0.308 (inactive); in assay [6], 0.00635 (inactive). Also, the NADPH fluorescence slope in assay [5] is -5.3e-05 (inactive).

`CC(C)(C)C1=C[C@@H](CO)C[C@@H](CO)C1`: in assay [1], the cell count worked out at 734. Also, the inhibition in assay [1] is -3.5% (inactive); in assay [3], -25.8% (inactive); in assay [7] it was 10.7% (inactive); in assay [8], 23.8% (inactive). Further, the inhibition of aggregation in assay [2] was -19.6% (inactive). Moreover, the values for the nuclei count in assay [2] and in assay [3] were 103% and 138%, respectively. For the same molecule, the fluorescence slope in assay [4] is -0.391 (inactive); in assay [6], 0.00843 (inactive). The NADPH fluorescence slope in assay [5] is -0.000123 (inactive).

On to `COc1ccc(N2CCN(C(=O)CN3C(=O)C4CC=CCC4C3=O)CC2)cc1` (centres undefined), for which, in assay [1], the cell count turned out to be 693. The inhibition was 9.7% (inactive) in assay [1], 55.9% (inactive) in assay [3], -11% (inactive) in assay [7] and -14.6% (inactive) in assay [8]. The inhibition of aggregation in assay [2] is 11% (inactive). For the same molecule, the results for the nuclei count in assay [2] and in assay [3] were 108% and 90.3%, respectively. The values for the fluorescence slope in assay [4] and in assay [6] were -0.575 (inactive) and 0.00533 (inactive), respectively. In addition, the NADPH fluorescence slope in assay [5] is 3.5e-05 (inactive).

Consider `Cc1nc2ccccc2cc1C(=O)NCc1ccco1`, for which the cell count in assay [1] turned out to be 387. Besides, the inhibition in assay [1] was 3.2% (inactive); in assay [3], -278% (inactive); in assay [7], 1.46% (inactive); in assay [8] it was 0.0614% (inactive). Besides, in assay [2], the inhibition of aggregation was -3.6% (inactive). Moreover, the nuclei count in assay [2] was 75.3%; in assay [3] it was 126%. In addition, the fluorescence slope in assay [4] was -0.53 (inactive); in assay [6], 0.00494 (inactive). In addition, the NADPH fluorescence slope in assay [5] is -3.7e-05 (inactive).

As to `Cc1nn(-c2ccccc2)c(C)c1C(=O)OCC(=O)c1c(N)n(CC(C)C)c(=O)n(C)c1=O`, the cell count in assay [1] came out at 486. The inhibition is 4.2% (inactive) in assay [1], -65.4% (inactive) in assay [3], 4.86% (inactive) in assay [7] and -99.7% (inactive) in assay [8]. Besides, the inhibition of aggregation in assay [2] was -2.5% (inactive). The nuclei count was 78.8% in assay [2] and 127% in assay [3]. Also, the fluorescence slope was -0.504 (inactive) in assay [4] and 0.00552 (inactive) in assay [6]. Further, the NADPH fluorescence slope in assay [5] was 0.000168 (inactive).

For the molecule `Cn1c(=O)cc(SCC(=O)NCC2CCCO2)c2ccc(Cl)cc21` (centres undefined), the cell count in assay [1] was determined as 467. Moreover, the inhibition was -11.6% (inactive) in assay [1], 26.9% (inactive) in assay [3], 10.3% (inactive) in assay [7] and 9.81% (inactive) in assay [8]. The inhibition of aggregation in assay [2] was 3.4% (inactive). Moreover, the nuclei count in assay [2] turned out to be 107%; in assay [3], 93.8%. Further, the fluorescence slope in assay [4] is -0.549 (inactive); in assay [6] it was 0.00522 (inactive). Further, the NADPH fluorescence slope in assay [5] is -3.4e-05 (inactive).

`CCCn1cc(SCC(=O)NCc2ccco2)c2ccccc21`: in assay [1], the cell count came out at 679. Further, the inhibition was -25.2% (inactive) in assay [1], 20% (inactive) in assay [3], 13% (inactive) in assay [7] and 5.85% (inactive) in assay [8]. The inhibition of aggregation in assay [2] was -35.4% (inactive). The nuclei count turned out to be 124% in assay [2] and 100% in assay [3]. Moreover, the fluorescence slope in assay [4] is -0.521 (inactive); in assay [6], 0.00408 (inactive). Besides, the NADPH fluorescence slope in assay [5] is 9.7e-06 (inactive).

As for `Cc1ccc(NC(=O)c2ccc(NS(=O)(=O)c3c(C)noc3C)cc2)cc1C`, the cell count in assay [1] is 319. Further, the inhibition was -15.8% (inactive) in assay [1], -49.9% (inactive) in assay [3], 6.15% (inactive) in assay [7] and 9.64% (inactive) in assay [8]. For the same molecule, in assay [2], the inhibition of aggregation was -9.9% (inactive). In addition, the nuclei count is 94.1% in assay [2] and 110% in assay [3]. Further, the fluorescence slope in assay [4] is -0.48 (inactive); in assay [6], 0.00475 (inactive). For the same molecule, in assay [5], the NADPH fluorescence slope was -0.000226 (inactive).

On to `O=C1CSC(c2cn(-c3ccccc3)nc2-c2cccs2)N1CC1CCCO1` (centres undefined), for which the cell count in assay [1] is 453. Also, the inhibition is -2.6% (inactive) in assay [1], -83.2% (inactive) in assay [3], 18.7% (inactive) in assay [7] and 26.5% (inactive) in assay [8]. Moreover, the inhibition of aggregation in assay [2] is 10.2% (inactive). Moreover, the nuclei count worked out at 101% in assay [2] and 117% in assay [3]. Further, the results for the fluorescence slope in assay [4] and in assay [6] were -0.534 (inactive) and 0.00528 (inactive), respectively. Further, the NADPH fluorescence slope in assay [5] was -3e-05 (inactive).

Turning to `CCn1c(COc2cccc3ccccc23)nnc1SCC(N)=O`, in assay [1], the cell count came to 436. Moreover, the inhibition in assay [1] was 9.4% (inactive); in assay [3] it was -0.1% (inactive); in assay [7], 12.9% (inactive); in assay [8], 19.7% (inactive). Moreover, the inhibition of aggregation in assay [2] was -3.1% (inactive). Further, the nuclei count came out at 99.6% in assay [2] and 124% in assay [3]. For the same molecule, the fluorescence slope is -0.524 (inactive) in assay [4] and 0.00477 (inactive) in assay [6]. Further, the NADPH fluorescence slope in assay [5] is -6.7e-05 (inactive).

On to `CCCCc1ccc(NC(=O)N[C@H](C(=O)O)C(C)CC)cc1` (some centres undefined), for which the cell count in assay [1] turned out to be 610. Besides, the inhibition in assay [1] was -13.3% (inactive); in assay [3], -22.1% (inactive); in assay [7], 4.79% (inactive); in assay [8], 14.4% (inactive). In addition, in assay [2], the inhibition of aggregation was -22.8% (inactive). The nuclei count in assay [2] came out at 109%; in assay [3] it was 118%. Moreover, the fluorescence slope in assay [4] was -0.446 (inactive); in assay [6] it was 0.00522 (inactive). The NADPH fluorescence slope in assay [5] is -3.7e-05 (inactive).

For `Cc1nc(SCC(=O)N2CCC(C(N)=O)CC2)n[nH]1`, the cell count in assay [1] turned out to be 516. Besides, the inhibition in assay [1] is -17.1% (inactive); in assay [3], -33.4% (inactive); in assay [7], -0.32% (inactive); in assay [8] it was -1.6% (inactive). For the same molecule, in assay [2], the inhibition of aggregation is -2.4% (inactive). For the same molecule, the nuclei count in assay [2] amounted to 98.4%; in assay [3], 119%. Moreover, the fluorescence slope in assay [4] is -0.581 (inactive); in assay [6], 0.00602 (inactive). For the same molecule, the NADPH fluorescence slope in assay [5] was -5.6e-05 (inactive).

Turning to `Cc1cc(SCC(N)=O)nc(SCC(=O)c2ccccc2)n1`, the cell count in assay [1] came to 584. Further, the inhibition was -3.3% (inactive) in assay [1], 16.8% (inactive) in assay [3], 10.5% (inactive) in assay [7] and 21% (inactive) in assay [8]. The inhibition of aggregation in assay [2] was -8.2% (inactive). Also, the nuclei count in assay [2] was found to be 105%; in assay [3] it was 91.6%. The fluorescence slope in assay [4] was -0.585 (inactive); in assay [6], 0.00307 (inactive). Also, in assay [5], the NADPH fluorescence slope is -5.2e-05 (inactive).
